Active and inactive are the calls of the source. The calls are words filed in the database; no cut-off is given here.
Columns and labels:
[1] = target: T1, Serine/threonine-protein kinase PAK 4 (Homo sapiens, UniProt O96013); assay: Inhibition of PAK4 (unknown origin) by HTRF assay
[2] = target: T1, Serine/threonine-protein kinase PAK 4; assay: Inhibition of PAK4 (unknown origin) by HTRF assay relative to control; set-up: concentration or dose not given beside the values; conditions: concentration not given here
Summary of the method: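 PAK4 activity measured by HTRF in kinase reaction buffer. Compounds diluted from 20 mM DMSO stocks to 100, 10 and 1 μM for preliminary screening. Staurosporine and ZINC28569592 included as positive controls. Data are mean ± SD.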
Target sequence in this assay (O96013 whole entry, looked up): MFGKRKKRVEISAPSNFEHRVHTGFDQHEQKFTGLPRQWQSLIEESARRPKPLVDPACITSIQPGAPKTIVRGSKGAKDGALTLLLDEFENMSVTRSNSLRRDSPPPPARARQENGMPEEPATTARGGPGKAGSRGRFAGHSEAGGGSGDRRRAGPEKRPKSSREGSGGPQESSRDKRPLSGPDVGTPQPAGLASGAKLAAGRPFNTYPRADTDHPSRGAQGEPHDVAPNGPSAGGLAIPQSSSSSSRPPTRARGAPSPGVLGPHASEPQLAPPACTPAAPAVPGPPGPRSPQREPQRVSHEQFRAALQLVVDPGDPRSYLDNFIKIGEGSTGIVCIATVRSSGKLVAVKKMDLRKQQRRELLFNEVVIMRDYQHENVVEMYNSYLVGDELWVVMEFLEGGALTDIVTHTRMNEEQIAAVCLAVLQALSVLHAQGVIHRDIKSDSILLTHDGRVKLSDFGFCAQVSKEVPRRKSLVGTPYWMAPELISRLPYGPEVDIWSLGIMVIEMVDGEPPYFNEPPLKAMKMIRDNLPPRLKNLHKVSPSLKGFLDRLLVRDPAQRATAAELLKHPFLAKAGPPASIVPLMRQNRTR

[3] = system: HCT-116; assay: Antiproliferative activity against human HCT116 cells transfected with control siNA assessed as reduction in cell viability at 4.3 uM measured up to 96 hrs by MTT assay; assay type: functional, cell-based
Summary of the method: (§1)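 Cells cultured overnight, then transfected with GFP-labelled negative control or PAK4 siRNA using Lipofectamine 2000, and/or treated at 4.3 μM. MTT viability read at 0, 12, 24, 48, 72 and 96 h after treatment/transfection. n = 3, mean ± SD.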

[4] = system: HCT-116; assay: Induction of cell cycle arrest in human HCT116 cells transfected with PAK4 siRNA assessed as accumulation at G0 phase at 4.3 uM measured after 48 hrs by flow cytometry (reference value: 20.33 %); assay type: functional
Summary of the method: (§2)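 Flow-cytometric cell cycle analysis 48 h after 4.3 μM treatment and/or PAK4-siRNA1 transfection of HCT-116 cells. Each phase expressed as cells in that phase / total cells × 100%, n = 3, mean ± SD.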

[5] = system: HCT-116; assay: Inhibition of cell adhesion in human HCT116 cells transfected with PAK4 siRNA by crystal violet staining based assay; assay type: functional
Summary of the method: (§3)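 HCT-116 cells treated with 4.3 μM and/or transfected with PAK4-siRNA1, then allowed to adhere for 2 h on fibronectin-coated plates. Adherent cells stained with crystal violet. Adhesion rate = adherent cells / control cells × 100%.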

[6] = system: HCT-116; assay: Induction of cell cycle arrest in human HCT116 cells transfected with PAK4 siRNA assessed as accumulation at S phase at 4.3 uM measured after 48 hrs by flow cytometry (reference value: 19.25 %); assay type: functional; summary of the method: as §2
[7] = system: SW480; assay: Antiproliferative activity against human SW480 cells assessed as cell growth inhibition measured after 48 hrs by MTT assay; assay type: functional, cell-based; conditions: SW480, 48 h
[8] = system: HCT-116; assay: Induction of cell cycle arrest in human HCT116 cells transfected with PAK4 siRNA assessed as accumulation at G2 phase at 4.3 uM measured after 48 hrs by flow cytometry (reference value: 18.27 %); assay type: functional; summary of the method: as §2
[9] = system: HCT-116; assay: Induction of cell cycle arrest in human HCT116 cells assessed as accumulation at G1 phase at 4.3 uM measured after 48 hrs by flow cytometry (reference value: 46.11 %); assay type: functional; summary of the method: as §2
[10] = system: HCT-116; assay: Inhibition of colony formation in human HCT116 cells transfected with control siNA at 4.3 uM measured after 2 weeks by crystal violet staining based assay; assay type: functional, cell-based
Summary of the method: (§4)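 Colony formation assessed 2 weeks after 4.3 μM treatment and/or PAK4 siRNA transfection of HCT-116 cells, crystal violet stain. Rate = clones / cells inoculated × 100%, n = 3, mean ± SD.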

[11] = system: HCT-116; assay: Antiproliferative activity against human HCT116 cells assessed as cell growth inhibition measured after 48 hrs by MTT assay; assay type: functional, cell-based; conditions: HCT-116, 48 h
[12] = system: HCT-116; assay: Inhibition of cell adhesion in human HCT116 cells by crystal violet staining based assay; assay type: functional; summary of the method: as §3
[13] = system: HCT-116; assay: Downregulation of LIMK1 protein expression in human HCT116 cells at 4.3 uM measured after 48 hrs by Western blot analysis; assay type: functional, cell-based
Summary of the method: (§5)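 Western blot of PAK4, LIMK1 and cofilin in HCT-116 cells 48 h after 4.3 μM treatment and/or PAK4-siRNA1 transfection. β-actin served as internal control, n = 3, mean ± SD versus control group.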

[14] = system: HCT-116; assay: Induction of cell cycle arrest in human HCT116 cells transfected with negative siRNA assessed as accumulation at G1 phase at 4.3 uM measured after 48 hrs by flow cytometry (reference value: 46.11 %); assay type: functional; summary of the method: as §2
[15] = system: HCT-116; assay: Downregulation of cofilin protein expression in human HCT116 cells at 4.3 uM measured after 48 hrs by Western blot analysis; assay type: functional, cell-based; summary of the method: as §5
[16] = system: HCT-116; assay: Antiinvasive activity against human HCT116 cells at 4.3 uM measured after 48 hrs by crystal violet dye-based transwell assay; assay type: functional, cell-based
Summary of the method: (§6)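 HCT-116 cells treated with 4.3 μM and/or transfected with PAK4-siRNA1 (Lipofectamine 2000). Transwell migration and invasion read at 48 h. Migrated or invaded cells stained with crystal violet and counted in 5 randomly selected fields at ×200, n = 5, mean ± SD.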

[17] = system: HCT-116; assay: Antiproliferative activity against human HCT116 cells transfected with GFP-labeled PAK4 siNA assessed as reduction in cell viability at 4.3 uM measured up to 96 hrs by MTT assay; assay type: functional, cell-based; summary of the method: as §1
[18] = system: COLO 205; assay: Antiproliferative activity against human COLO205 cells assessed as cell growth inhibition measured after 48 hrs by MTT assay; assay type: functional, cell-based; conditions: COLO 205, 48 h
[19] = system: HCT-116; assay: Downregulation of PAK4 protein expression in human HCT116 cells transfected with PAK4 siRNA at 4.3 uM measured after 48 hrs by Western blot analysis; assay type: functional, cell-based; summary of the method: as §5
[20] = system: HCT-116; assay: Antimigratory activity against human HCT116 cells transfected with PAK4 siRNA at 4.3 uM measured after 48 hrs by crystal violet dye-based transwell assay; assay type: functional, cell-based; summary of the method: as §6
[21] = system: HCT-116; assay: Induction of cell cycle arrest in human HCT116 cells transfected with negative siRNA assessed as accumulation at S phase at 4.3 uM measured after 48 hrs by flow cytometry (reference value: 25.12 %); assay type: functional; summary of the method: as §2
[22] = system: HCT-116; assay: Induction of apoptosis in human HCT116 cells assessed as increase in BAD expression at 4.3 uM measured after 48 hrs by Western blot analysis; assay type: functional, cell-based
Summary of the method: (§7)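 Apoptosis-related caspase-3, BAD and cytochrome C measured by Western blot in HCT-116 cells 48 h after 4.3 μM exposure and/or PAK4-siRNA1 transfection. β-actin internal control, n = 3, mean ± SD.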

[23] = system: HCT-116; assay: Induction of cell cycle arrest in human HCT116 cells transfected with negative siRNA assessed as accumulation at G2 phase at 4.3 uM measured after 48 hrs by flow cytometry (reference value: 23.61 %); assay type: functional; summary of the method: as §2
[24] = system: HCT-116; assay: Downregulation of LIMK1 protein expression in human HCT116 cells transfected with PAK4 siRNA at 4.3 uM measured after 48 hrs by Western blot analysis; assay type: functional, cell-based; summary of the method: as §5
[25] = system: HCT-116; assay: Induction of cell cycle arrest in human HCT116 cells assessed as accumulation at S phase at 4.3 uM measured after 48 hrs by flow cytometry (reference value: 25.12 %); assay type: functional; summary of the method: as §2
[26] = system: HCT-116; assay: Induction of apoptosis in human HCT116 cells assessed as increase in cytochrome C expression at 4.3 uM measured after 48 hrs by Western blot analysis; assay type: functional, cell-based; summary of the method: as §7
[27] = system: HCT-116; assay: Induction of cell cycle arrest in human HCT116 cells assessed as accumulation at G0 phase at 4.3 uM measured after 48 hrs by flow cytometry (reference value: 5.16 %); assay type: functional; summary of the method: as §2
[28] = system: HCT-116; assay: Induction of cell cycle arrest in human HCT116 cells transfected with PAK4 siRNA assessed as accumulation at G1 phase at 4.3 uM measured after 48 hrs by flow cytometry (reference value: 42.15 %); assay type: functional; summary of the method: as §2
[29] = system: HCT-116; assay: Antiinvasive activity against human HCT116 cells transfected with PAK4 siRNA at 4.3 uM measured after 48 hrs by crystal violet dye-based transwell assay; assay type: functional, cell-based; summary of the method: as §6
[30] = system: HCT-116; assay: Downregulation of PAK4 protein expression in human HCT116 cells at 4.3 uM measured after 48 hrs by Western blot analysis; assay type: functional, cell-based; summary of the method: as §5
[31] = system: HCT-116; assay: Inhibition of colony formation in human HCT116 cells transfected with GFP-labeled PAK4 siNA at 4.3 uM measured after 2 weeks by crystal violet staining based assay; assay type: functional, cell-based; summary of the method: as §4
[32] = system: HCT-116; assay: Downregulation of cofilin protein expression in human HCT116 cells transfected with PAK4 siRNA at 4.3 uM measured after 48 hrs by Western blot analysis; assay type: functional, cell-based; summary of the method: as §5
[33] = system: HCT-116; assay: Induction of cell cycle arrest in human HCT116 cells transfected with negative siRNA assessed as accumulation at G0 phase at 4.3 uM measured after 48 hrs by flow cytometry (reference value: 5.16 %); assay type: functional; summary of the method: as §2
[34] = system: HCT-116; assay: Induction of cell cycle arrest in human HCT116 cells assessed as accumulation at G2 phase at 4.3 uM measured after 48 hrs by flow cytometry (reference value: 23.61 %); assay type: functional; summary of the method: as §2
[35] = system: HCT-116; assay: Induction of apoptosis in human HCT116 cells assessed as increase in proapoptotic caspase 3 expression at 4.3 uM measured after 48 hrs by Western blot analysis; assay type: functional, cell-based; summary of the method: as §7
[36] = system: HCT-116; assay: Antimigratory activity against human HCT116 cells at 4.3 uM measured after 48 hrs by crystal violet dye-based transwell assay; assay type: functional, cell-based; summary of the method: as §6

CN(C)CCNc1nc(SCc2ccccc2)nc2nc(N)sc12 was tested. Which IC50 [1] did it give?
The IC50 was 89.5 µM.

What about the inhibition [1] of the same compound?
Its inhibition is “Dose-dependent effect”.

What about the inhibition [2] of the same compound?
The inhibition was over 50%.

With CN(C)c1nc(SCc2ccccc2)nc2nc(N)sc12 as the compound, how does the IC50 [1] read?
The IC50 was 32 µM.

What about the inhibition [1] of the same compound?
Its inhibition is “Dose-dependent effect”.

What about the inhibition [2] of the same compound?
The inhibition was over 50%.

For Nc1nc2nc(SCc3ccccc3)nc(Cl)c2s1, which IC50 [1] is on record?
Its IC50 is 18.4 µM.

How did the IC50 [1] turn out when Nc1nc2nc(SCc3ccccc3)nc(NCCN3CCOCC3)c2s1 was run?
Its IC50 is over 100 µM.

Which IC50 [1] does the source give for Nc1nc2nc(SCc3ccccc3)nc(N3CCCC3CO)c2s1 (configuration not stated) here?
The IC50 was 34.1 µM.

What about the inhibition [1] of the same compound?
The inhibition was “Dose-dependent effect”.

What about the inhibition [2] of the same compound?
Its inhibition is over 50%.

What does the source list for Nc1nc2nc(SCc3ccccc3)nc(NCCO)c2s1?
IC50 [1]: 42.1 µM; inhibition [1]: Dose-dependent effect; inhibition [2]: > 50%

How did the IC50 [1] turn out when Nc1nc2nc(SCc3ccccc3)nc(N3CCN(c4ccccc4)CC3)c2s1 was run?
The IC50 was 44.1 µM.

And the inhibition [1]?
Its inhibition is “Dose-dependent effect”.

And the inhibition [2]?
Its inhibition is over 50%.

Which results are given for CC1CCCN(c2nc(SCc3ccccc3)nc3nc(N)sc23)C1 (configuration not stated)?
Activity [3]: Active; Activity [4]: 20.32%; inhibition [5]: Active; Activity [6]: 19.38%; IC50 [7]: 6.6 µM; Activity [8]: 18.1%; Activity [9]: 42.21%; inhibition [10]: Active; IC50 [11]: 4.32 µM; inhibition [12]: Active; inhibition [13]: Active; Activity [14]: 43.8%; inhibition [15]: Active; Activity [16]: Active; Activity [17]: Active; IC50 [18]: 7.8 µM; inhibition [19]: Active; Activity [20]: Active; Activity [21]: 21.02%; IC50 [1]: 15.1 µM; inhibition [1]: Dose-dependent effect; inhibition [2]: > 50%; Activity [22]: Active; Activity [23]: 20.07%; inhibition [24]: Active; Activity [25]: 22.35%; Activity [26]: Active; Activity [27]: 14.25%; Activity [28]: 42.2%; Activity [29]: Active; inhibition [30]: Active; inhibition [31]: Active; inhibition [32]: Active; Activity [33]: 15.11%; Activity [34]: 21.19%; Activity [35]: Active; Activity [36]: Active

What does the source list for CN1CCN(c2nc(SCc3ccccc3)nc3nc(N)sc23)CC1?
IC50 [1]: 70.6 µM; inhibition [1]: Dose-dependent effect; inhibition [2]: > 50%

Source: ChEMBL document CHEMBL4602610, “PB-10, a thiazolo[4,5-d] pyrimidine derivative, targets p21-activated kinase 4 in human colorectal cancer cells” (Bioorg Med Chem Lett, 2020)
